Activity calls are given as the source filed them.
What was measured:
[1] = Solubility of the compound in water/methanol (1:1) mixture; type: physicochemical; conditions: buffer
[2] = Stability of the compound in water/methanol (1:1) mixture assessed as nitric oxide release under light irradiation at 50 uM by amperometric detection method; type: physicochemical; conditions: buffer
[3] = Selectivity ratio of Ki for sigma 1 receptor in guinea pig brain membranes to Ki for sigma 2 receptor (unknown origin); type: cell membranes
[4] = biological target: Sigma intracellular receptor 2 (Homo sapiens, UniProt Q5BJF2); assay: Displacement of [3H]-DTG from sigma 2 receptor (unknown origin) after 120 mins by liquid scintillation counting method
A2058 [5] = assay: Phototoxicity in human A2058 cells assessed as decrease in cell viability at 10 to 25 uM preincubated for 24 hrs followed by light irradiation for 15 mins by MTT assay; type: functional, cell-based
How it was run: (§1)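 Cells seeded at 10 × 10^3 per well and grown 24 h. Compound from DMSO stock, diluted in medium, incubated 24 h at 37 °C. Medium then swapped for phenol red-free medium and cells irradiated 15 min (150 W Xe lamp, 390 nm cutoff). MTT (0.5%) for 4 h, formazan in DMSO, OD 550 nm; viability as % of untreated controls. Quadruplicate wells, ≥2 repeats.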

A2058 [6] = assay: Phototoxicity in human A2058 cells assessed as decrease in cell viability at 50 uM preincubated for 24 hrs followed by light irradiation for 15 mins by MTT assay; type: functional, cell-based; how it was run: as §1
[7] = Dark toxicity in human NCTC-2544 cells assessed as decrease in cell viability after 24 hrs by MTT assay; type: cell-based
How it was run: (§2)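 Cells seeded at 10 × 10^3 per well, grown 24 h, then exposed in the dark for 24 h at 37 °C to compound (DMSO stock diluted in medium), top concentration 100 µM. MTT 0.5% added for 4 h, formazan dissolved in DMSO, read at 550 nm. Viability is expressed relative to untreated controls. EC50 comes from a variable-slope sigmoidal fit; quadruplicate wells, mean ± SEM.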

[8] = Dark toxicity in human A2058 cells assessed as decrease in cell viability after 24 hrs by MTT assay; type: cell-based; how it was run: as §2
[9] = Stability in human MCF7 cells assessed as nitric oxide release under light irradiation at 50 uM preincubated for 24 hrs followed by light irradiation for 15 mins by DCF-DA dye-based fluorescence microscopic method; type: ADME, cell-based; conditions: mcf7, 0.25 h
How it was run: (§3)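 Cells plated on glass coverslips at 50,000, attached overnight, serum-starved 24 h, then treated with compound for 24 h. Loaded with 10 µM DCF-DA for 1 h, washed in PBS, irradiated in phenol red-free medium (Xe lamp, 390 nm cutoff, 15 min). Fixed in 4% PFA and imaged by fluorescence microscopy at 10x and 40x, dark versus light.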

[10] = biological target: Sigma non-opioid intracellular receptor 1 (Cavia porcellus, UniProt Q60492); assay: Displacement of [3H]-(+)-pentazocine from sigma 1 receptor in guinea pig brain membranes after 150 mins by liquid scintillation counting method; type: cell membranes, Membrane
How it was run: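 Separated by filtration on PEI-presoaked GF/B filters, washed with ice-cold buffer, counted by liquid scintillation.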

[11] = Stability of the compound in water/methanol (1:1) mixture assessed as nitric oxide release under dark condition at 50 uM by amperometric detection method; type: physicochemical; conditions: buffer
NCTC-2544 [12] = assay: Dark toxicity in human NCTC-2544 cells assessed as decrease in cell viability at 10 to 50 uM after 24 hrs by MTT assay; type: cell-based; conditions: nctc-2544, 24 h
How it was run: (§4)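 Dark arm of the light experiments. Cells were seeded at 10 × 10^3 per well, precultured 24 h, then incubated 24 h at 37 °C with graded compound concentrations without irradiation. Viability was read by MTT (0.5%, 4 h, DMSO, 550 nm) as percent of untreated controls; quadruplicate wells, mean ± SD.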

[13] = Dark toxicity in human MCF7 cells assessed as decrease in cell viability after 24 hrs by MTT assay; type: cell-based; how it was run: as §2
[14] = Stability in human MCF7 cells assessed as nitric oxide release under light irradiation at 50 uM preincubated for 24 hrs followed by light irradiation for 15 mins by Griess assay; type: ADME, cell-based; conditions: mcf7, 0.25 h
How it was run: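 After 50 µM compound treatment and irradiation (or dark control), cells were pelleted and lysed in hypotonic solution. Supernatant mixed 1:1 with Griess reagent, 30 min at 37 °C in the dark, absorbance read at 545 nm. Normalised to protein content; total nitrite quantified against a sodium nitrite standard.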

NCTC-2544 [15] = assay: Phototoxicity in human NCTC-2544 cells assessed as decrease in cell viability at 10 to 50 uM preincubated for 24 hrs followed by light irradiation for 15 mins by MTT assay; type: cell-based; conditions: nctc-2544, 0.25 h
How it was run: (§5)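 Cells preincubated 24 h with graded compound concentrations, medium then replaced with phenol red-free medium. Irradiated 15 min with a 150 W Xe lamp through a 390 nm cutoff filter; untreated cells also irradiated. Viability by MTT (0.5%, 4 h, DMSO, 550 nm) as percent of untreated controls; quadruplicate wells, mean ± SD.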

MCF7 [16] = assay: Phototoxicity in human MCF7 cells assessed as decrease in cell viability at 10 to 50 uM preincubated for 24 hrs followed by light irradiation for 15 mins by MTT assay; type: functional, cell-based; how it was run: as §5
[17] = Stability of the compound in water/methanol (1:1) mixture assessed as nitric oxide release under light irradiation by amperometric detection method; type: physicochemical; conditions: buffer
A2058 [18] = assay: Phototoxicity in human A2058 cells assessed as decrease in cell viability at 10 to 50 uM preincubated for 24 hrs followed by light irradiation for 15 mins by MTT assay; type: functional, cell-based; how it was run: as §5
MCF7 [19] = assay: Dark toxicity in human MCF7 cells assessed as decrease in cell viability at 10 to 50 uM after 24 hrs by MTT assay; type: cell-based; conditions: mcf7, 24 h; how it was run: as §4
A2058 [20] = assay: Dark toxicity in human A2058 cells assessed as decrease in cell viability at 10 to 50 uM after 24 hrs by MTT assay; type: cell-based; conditions: a2058, 24 h; how it was run: as §4
NCTC-2544 [21] = assay: Phototoxicity in human NCTC-2544 cells assessed as decrease in cell viability at 0.01 to 10 uM preincubated for 24 hrs followed by light irradiation for 15 mins by MTT assay; type: cell-based; conditions: nctc-2544, 0.25 h; how it was run: as §5
MCF7 [22] = assay: Dark toxicity in human MCF7 cells assessed as decrease in cell viability at 0.01 to 10 uM after 24 hrs by MTT assay; type: cell-based; conditions: mcf7, 24 h; how it was run: as §4
[23] = Stability in human A2058 cells assessed as nitric oxide release under light irradiation at 10 uM preincubated for 24 hrs followed by light irradiation for 15 mins by DCF-DA dye-based fluorescence microscopic method; type: ADME, cell-based; conditions: a2058, 0.25 h; how it was run: as §3
MCF7 [24] = assay: Phototoxicity in human MCF7 cells assessed as decrease in cell viability at 0.01 to 10 uM preincubated for 24 hrs followed by light irradiation for 15 mins by MTT assay; type: functional, cell-based; how it was run: as §5
[25] = Stability in human MCF7 cells assessed as nitric oxide release under light irradiation at 10 uM preincubated for 24 hrs followed by light irradiation for 15 mins by DCF-DA dye-based fluorescence microscopic method; type: ADME, cell-based; conditions: mcf7, 0.25 h; how it was run: as §3
A2058 [26] = assay: Phototoxicity in human A2058 cells assessed as decrease in cell viability at 1 to 10 uM preincubated for 24 hrs followed by light irradiation for 15 mins by MTT assay; type: functional, cell-based; how it was run: as §5
NCTC-2544 [27] = assay: Dark toxicity in human NCTC-2544 cells assessed as decrease in cell viability at 0.01 to 10 uM after 24 hrs by MTT assay; type: cell-based; conditions: nctc-2544, 24 h; how it was run: as §4

Sequence of Sigma intracellular receptor 2 (Q5BJF2 whole entry): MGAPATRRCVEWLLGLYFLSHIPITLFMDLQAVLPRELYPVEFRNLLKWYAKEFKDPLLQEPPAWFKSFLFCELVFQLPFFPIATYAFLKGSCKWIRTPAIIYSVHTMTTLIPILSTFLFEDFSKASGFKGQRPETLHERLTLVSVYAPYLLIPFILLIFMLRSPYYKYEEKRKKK
Sequence of Sigma non-opioid intracellular receptor 1 (Q60492 whole entry): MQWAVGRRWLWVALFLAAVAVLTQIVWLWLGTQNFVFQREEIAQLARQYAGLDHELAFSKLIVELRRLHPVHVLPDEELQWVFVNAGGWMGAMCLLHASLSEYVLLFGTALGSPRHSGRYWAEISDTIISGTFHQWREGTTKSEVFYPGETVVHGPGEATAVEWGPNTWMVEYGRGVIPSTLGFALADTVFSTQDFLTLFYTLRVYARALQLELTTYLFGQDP

SMILES	solubility [1]	Ratio Ki [3]	Ki [4] [µM]	EC50 at 24 h ([7]; read-out: EC50) [µM]	EC50 at 24 h ([7]; read-out: pEC50 (converted)) [µM]	EC50 at 24 h ([8]; read-out: EC50) [µM]	EC50 at 24 h ([8]; read-out: pEC50 (converted)) [µM]	Ki [10] [µM]	EC50 at 24 h ([13]; read-out: EC50) [µM]	EC50 at 24 h ([13]; read-out: pEC50 (converted)) [µM]	Stability [17]	also measured
COc1cc2c(cc1OC)CN(CCCCCNc1ccc([N+](=O)[O-])c(C(F)(F)F)c1)CC2	Soluble	1.55	0.0255	> 100	> 100	> 100	> 100	0.0394	> 100	> 100		Stability [2]: Unstable; Activity (A2058 [5]): inactive; Activity (A2058 [6]): Active; Stability [9]: Unstable; Stability [11]: Stable; Activity (NCTC-2544 [12]): Non-Toxic; Stability [14]: Unstable; Activity (NCTC-2544 [15]): Non-Toxic; Activity (MCF7 [16]): Active
O=[N+]([O-])c1ccc(NCCCCN2CCC(Cc3ccccc3)CC2)cc1C(F)(F)F	Soluble	2.38	0.0084					0.02			Unstable	
COc1cc2c(cc1OC)CN(CCNc1ccc([N+](=O)[O-])c(C(F)(F)F)c1)CC2	Soluble	164	0.0238	> 100	> 100	> 100	> 100	3.92	> 100	> 100	Unstable	Activity (A2058 [18]): inactive; Activity (MCF7 [19]): Non-Toxic; Activity (A2058 [20]): Non-Toxic; Stability [9]: Unstable; Activity (NCTC-2544 [12]): Non-Toxic; Stability [14]: Unstable; Activity (NCTC-2544 [15]): Non-Toxic; Activity (MCF7 [16]): Active
O=[N+]([O-])c1ccc(NCCCCCN2CCC(Cc3ccccc3)CC2)cc1C(F)(F)F	Soluble	1.68	0.024	15	15.1	14.2	14.1	0.0404	14.9	14.8	Unstable	Activity (NCTC-2544 [21]): Non-Toxic; Activity (MCF7 [22]): Non-Toxic; Stability [23]: Unstable; Activity (MCF7 [24]): Active; Stability [25]: Unstable; Activity (A2058 [26]): Active; Activity (NCTC-2544 [27]): Non-Toxic
O=[N+]([O-])c1ccc(NCCN2CCC(Cc3ccccc3)CC2)cc1C(F)(F)F	Soluble	0.53	0.0761					0.0407			Unstable	
COc1cc2c(cc1OC)CN(CCCCNc1ccc([N+](=O)[O-])c(C(F)(F)F)c1)CC2	Soluble	1.64	0.023					0.0378			Unstable	
COc1cccc2c1C(=O)c1c(O)c3c(c(O)c1C2=O)C[C@@](O)(C(=O)CO)C[C@@H]3O[C@H]1C[C@H](N)[C@H](O)[C@H](C)O1 [DOXORUBICIN]				32.5	32.4	6.5	6.46		15.3	15.5		
O=[N+]([O-])c1ccc(NCCCN2CCC(Cc3ccccc3)CC2)cc1C(F)(F)F	Soluble	1.87	0.0223					0.0416			Unstable	
COc1cc2c(cc1OC)CN(CCCNc1ccc([N+](=O)[O-])c(C(F)(F)F)c1)CC2	Soluble	13.1	0.0162					0.212			Unstable	

— ChEMBL document CHEMBL4020818, “Novel Sigma Receptor Ligand-Nitric Oxide Photodonors: Molecular Hybrids for Double-Targeted Antiproliferative Effect” (J Med Chem, 2017)
